Measured values taken from ChEMBL document CHEMBL3232844, “Synthesis and structure activity relationships of schweinfurthin indoles” (2014).

Test system: SF-295
Test: Cytotoxicity against human SF295 cells
Type: functional
Conditions: read-out: GI50
Outline: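 Tested in a 60-cell-line human tumor panel screen; the read-out is growth inhibition, reported as GI50 for each cell line.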

In the case of `COc1cc(/C=C/c2cc(O)c(CC=C(C)C)c(O)c2)cc2c1O[C@]1(C)CC[C@@H](O)C(C)(C)[C@H]1C2` [SCHWEINFURTHIN F], the GI50 is reported as less than 36 nM.

Molecule `CC(C)=CCc1c(O)cc(/C=C/c2cc(O)c3c(c2)C[C@@H]2C(C)(C)[C@H](O)CC[C@@]2(C)O3)cc1O` [SCHWEINFURTHIN G] has a GI50 of 10 nM.
